Hits are enriched below; roughly 5.9% of the tested compounds scored in any of these assays.
IDH1 mut inh: inhibitors of human IDH1 R132H; actives 0.18% (n = 70,000); O75874; inhibition, % at 10 µM; IDH1 R132H reductase, diaphorase/resazurin fluorescence, 60 min; AID 624101; in the data active means inhibition above about 34%; inconclusive means no clear call, values can overlap the other calls; inactive means below about 11%;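 further: 0% = DMSO and 100% = no enzyme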
Target sequence (O75874 whole entry R132H): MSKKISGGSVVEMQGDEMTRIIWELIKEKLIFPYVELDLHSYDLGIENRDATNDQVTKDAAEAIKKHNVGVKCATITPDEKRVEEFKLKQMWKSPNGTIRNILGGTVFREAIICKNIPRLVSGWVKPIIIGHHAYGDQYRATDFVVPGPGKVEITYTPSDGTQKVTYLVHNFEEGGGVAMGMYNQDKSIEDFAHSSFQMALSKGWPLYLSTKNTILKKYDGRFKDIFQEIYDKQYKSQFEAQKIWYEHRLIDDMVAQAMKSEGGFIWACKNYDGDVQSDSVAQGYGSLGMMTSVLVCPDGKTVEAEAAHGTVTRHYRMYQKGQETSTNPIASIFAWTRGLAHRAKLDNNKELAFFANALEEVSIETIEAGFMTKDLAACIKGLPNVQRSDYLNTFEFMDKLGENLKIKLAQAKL
T cruzi growth-1: blocks T. cruzi growth in NIH3T3 culture | T. cruzi beta-gal in NIH3T3, GalScreen luminescence, 90 h | inhibition, % at 8.34 µM | actives 5.9% (n = 77,000);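 active means mean inhibition above about 93%, with at least 55% of replicates each passing it, limit read from the data, passing the limit was not always enough; inconclusive means only one of those two conditions holds; inactive means neither condition holds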
GASC1 inh: blocks human GASC-1 (KDM4C) demethylase activity. Q9H3R0. GST-KDM4C 2-372, H3K9me3 peptide, LANCE TR-FRET. inhibition, % at 12.5 µM. actives 0.15% (n = 96,000). AID 720574;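 active means mean replicate inhibition above about 25%, with at least 55% of replicates also reaching it, limit read from the data, passing the limit was not always enough; inconclusive means only one of those two conditions met; inactive means neither condition met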
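Assay system: GST-GASC-1 enzyme fragment 2-372 | Amount: 10 nM enzyme | Medium: HEPES buffer, pH 7.5, plus ascorbate | Reagent: H3K9me3 peptide substrate, Fe(II), 2-oxoglutarate | Doses: Single-point compound screen | Incubation: 30 min demethylation and 1 h detection at room temperature | Measured by: LANCE TR-FRET, excitation 340 nm, emissions 618 and 671 nm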
Pf Dd2 growth: blocks growth of Plasmodium falciparum Dd2 parasites | AID 1159554 | activity change, % at 10 µM | P. falciparum Dd2 growth, SYBR Green, 72 h; stronger effect = lower value | actives 2.3% (n = 94,000); in the data active means activity change below about -80%; inconclusive means no clear call, values can overlap the other calls
T cruzi growth-2: inhibitors of T. cruzi proliferation; shares compounds with T cruzi growth-1; T. cruzi beta-gal in NIH3T3, GalScreen luminescence, 90 h; inhibition, % at 8.35 µM; actives 72% (n = 5,600);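 active means mean replicate inhibition above about 95% and at least 55% of replicates individually reaching it, limit read from the data; inconclusive means only one of the two criteria is met; inactive means neither criterion is met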
T cruzi growth-3: Trypanosoma cruzi proliferation inhibition. T. cruzi beta-gal in NIH3T3, GalScreen luminescence, 90 h. inhibition, % at 2.09 µM. actives 21% (n = 5,600). shares compounds with T cruzi growth-1;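 active means mean inhibition above about 95%, with at least 55% of replicates also reaching it, limit read from the data; inconclusive means meets just one of the two conditions; inactive means meets neither condition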;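 further: plate controls were neutral control median for no effect and positive control median for full effect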
3T3 cytotox: kills mouse NIH/3T3 fibroblasts. shares compounds with T cruzi growth-1. NIH/3T3 viability, CellTiter-Glo ATP luminescence, 90 h. cytotoxicity (signal decrease), % at 8.35 µM. actives 14% (n = 5,600);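 active means mean signal decrease across replicates above about 35% based on untreated-well scatter, with enough replicates individually passing, limit read from the data; inconclusive means no rule stated though some were filed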;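 further: 0% = median of neutral control wells and 100% = median of positive control wells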
NIH3T3 tox 2: kills mouse NIH/3T3 fibroblasts | shares compounds with T cruzi growth-1 | NIH/3T3 viability, CellTiter-Glo ATP luminescence, 90 h | inhibition, % at 24.9 µM | actives 56% (n = 5,600) | AID 651744;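 active means mean loss of cell viability signal at or above a set limit, and enough replicates individually reaching it; inconclusive means meets only the mean limit or only the replicate share; inactive means meets neither condition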;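 further: 0% = median of neutral control wells and 100% = median of positive control wells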
Active calls of the source: *; ? = inconclusive; · = not tested or not shown; ! = not active in a repeat.

SMILES	IDH1 mut inh	T cruzi growth-1	GASC1 inh	Pf Dd2 growth	T cruzi growth-2	T cruzi growth-3	3T3 cytotox	NIH3T3 tox 2
CC(C)CC#Cc1cnc2c(c1)C(=O)N([C@H](C)CO)C[C@H](C)[C@@H](CN(C)Cc1cccc(F)c1)O2	0	112*	-2	-46	106*	74	7	107*
C[C@@H]1CN([C@H](C)CO)C(=O)c2cc(NC(=O)Nc3ccc(C(F)(F)F)cc3)ccc2O[C@@H](C)CCCCO[C@@H]1CN(C)S(=O)(=O)c1ccccc1	3	90	2	-59	·	·	·	·
C[C@@H]1CCCCO[C@@H](CN(C)C(=O)Nc2ccc(C(F)(F)F)cc2)[C@H](C)CN([C@H](C)CO)C(=O)c2cc(NS(=O)(=O)c3ccc(Cl)cc3)ccc2O1	5	?	-1	-38	77	118*	-5	3
CC1=CCC2C(=O)N(c3ccc(C4CCCCC4)cc3)C(=O)C2C1 (stereo not given)	1	·	·	·	·	·	·	·
C[C@H]1CN([C@@H](C)CO)S(=O)(=O)c2ccc(C#CC3CCCCC3)cc2O[C@H]1CN(C)C(=O)Cc1ccncc1	·	42	-1	-18	·	·	·	·
C/C=C/c1ccc2c(c1)O[C@H](CN(C)Cc1ccc(F)cc1)[C@H](C)CN([C@H](C)CO)S2(=O)=O	-3	?	-1	-27	107*	63	15	104*
COc1cccc(S(=O)(=O)N2CCCCN3[C@H](C2)[C@@H](c2ccc(C#CC(C)C)cc2)[C@@H]3CO)c1	·	81	0	-16	·	·	·	·
COc1ccccc1NC(=O)CCCC(=O)O	3	·	·	·	·	·	·	·
Cc1ccc(NC(=O)CSc2nnc(-c3ccccc3)n2-c2ccccc2)c(Br)c1	1	·	·	·	·	·	·	·
COCC#Cc1ccc2c(c1)O[C@H](CN(C)S(=O)(=O)c1cccc(F)c1)[C@H](C)CN([C@@H](C)CO)S2(=O)=O	0	42	-2	-69	·	·	·	·
O=[N+]([O-])c1ccc(S(=O)(=O)NCCc2nc3ccccc3[nH]2)cc1	0	·	·	·	·	·	·	·
O=C(C[C@H]1CC[C@@H]2[C@H](COC[C@H](O)CN2CCC(F)(F)F)O1)N1CCC(Cc2ccccc2)CC1	·	53	-1	19	·	·	·	·
COCC(=O)N1CCCCN2[C@H](CO)[C@H](c3ccc(-c4ccc(C)cc4)cc3)[C@H]2C1	·	102*	0	0	78	-4	-7	29*
O=C([C@H]1[C@H](CO)[C@H]2Cn3c(cccc3=O)[C@@H]1N2CC1CC1)N1CCc2ccccc2C1	·	108*	1	·	83	40	7	16
C[C@@H]1CN([C@H](C)CO)C(=O)c2cc(C#CCN(C)C)cnc2O[C@H]1CN(C)Cc1cccc(F)c1	-1	-31	3	8	·	·	·	·
O=C(C1CCCC1)N1CCCCN2[C@H](C1)[C@@H](c1ccc(C#CC3(O)CCCC3)cc1)[C@@H]2CO	·	70	·	-41	·	·	·	·
COc1cccc(S(=O)(=O)N(C)C[C@H]2Oc3ncc(C#CC(C)C)cc3C(=O)N([C@@H](C)CO)C[C@H]2C)c1	0	109*	-1	-13	82	70	23	49*
C[C@@H]1CN([C@@H](C)CO)S(=O)(=O)c2ccc(-c3ccccc3)cc2O[C@H]1CN(C)CC1CCCC1	-1	96*	2	-78	97*	106*	58*	104*
C[C@H]1CN([C@@H](C)CO)S(=O)(=O)c2ccc(C#CCN(C)C)cc2O[C@H]1CN(C)Cc1ccccc1F	0	100*	5	-45	96*	45	8	34*
COc1ccc(NC(=O)Nc2ccc3c(c2)C(=O)N([C@@H](C)CO)C[C@H](C)[C@H](CN(C)Cc2ccc4c(c2)OCO4)OCCCC[C@H](C)O3)cc1	·	118*	0	-77	102*	103*	40*	43*
C[C@@H]1CN([C@H](C)CO)S(=O)(=O)c2ccc(C#Cc3ccc(F)cc3)cc2O[C@@H]1CN(C)C(=O)NC1CCCC1	-1	114*	-2	-50	?	85	14	104*
COc1cccc(S(=O)(=O)N(C)C[C@@H]2Oc3cc(C#CCC(C)C)ccc3S(=O)(=O)N([C@H](C)CO)C[C@H]2C)c1	0	61	4	?	·	·	·	·
COc1ccc(S(=O)(=O)N2C[C@H](O)COC[C@@H]3O[C@H](CC(=O)NCc4ccc(Cl)c(Cl)c4)CC[C@H]32)cc1	·	144*	-2	-11	71	20	24	64*
C[C@H](NC(=O)[C@@H]1N[C@@H]2c3ccc(C4=CCCC4)c(=O)n3C[C@@H]2[C@H]1CO)c1ccccc1	·	97*	0	·	40	-37	1	-10
Cc1ccc(S(=O)(=O)N(C)C[C@H]2OCCCC[C@@H](C)Oc3ccc(NC(=O)c4ccccc4)cc3C(=O)N([C@H](C)CO)C[C@@H]2C)cc1	·	44	-1	-63	·	·	·	·
SMILES	IDH1 mut inh	T cruzi growth-1	GASC1 inh	Pf Dd2 growth	T cruzi growth-2	T cruzi growth-3	3T3 cytotox	NIH3T3 tox 2
CO[C@H](CN(C)S(=O)(=O)c1cccc(Cl)c1)[C@H](C)CN([C@H](C)CO)S(=O)(=O)c1ccc(Cl)cc1	0	?	-2	-3	99*	20	47*	68*
CCCN(C)C[C@H]1OCCCC[C@H](C)Oc2ccc(NC(=O)C3CCCCC3)cc2C(=O)N([C@H](C)CO)C[C@H]1C	3	108*	0	-79	99*	72	-29	-14
COc1ccc(-c2nn(C)c(=O)c3ccccc23)cc1CNC(=O)c1ccc([N+](=O)[O-])cc1	1	·	·	·	·	·	·	·
O=C(C[C@H]1CC[C@@H]2[C@H](COC[C@@H](O)CN2Cc2cccc(C(F)(F)F)c2)O1)NCc1ccc(Cl)cc1	·	178*	-1	-13	109*	24	47*	56*
C/C=C/c1ccc2c(c1)O[C@H](CN(C)Cc1ccncc1)[C@@H](C)CN([C@@H](C)CO)S2(=O)=O	0	109*	4	-38	109*	102*	-5	28*
COc1ccc(NC(=O)CSc2nnc3c4c5c(sc4nc(-c4ccccc4)n23)CCC5)cc1	1	·	·	·	·	·	·	·
O=C(CSc1nc2ccccc2s1)Nc1ccc(F)c(Cl)c1	-1	·	·	·	·	·	·	·
Nc1c(C(=O)NCc2ccccc2)c2nc3ccccc3nc2n1CCO	1	·	·	·	·	·	·	·
CC(=O)c1cccc(NC(=S)NCc2ccccn2)c1	0	·	·	·	·	·	·	·
Cn1cnnc1SCC(=O)c1ccc([N+](=O)[O-])cc1	0	·	·	·	·	·	·	·
Nc1nc(COc2cccc3cccnc23)nc(Nc2ccccc2)n1	1	·	·	·	·	·	·	·

Bioassay records deposited in PubChem BioAssay by Broad Institute.
